# A selection: hits, their analogues and other compounds. The true share with any hit is near 1.5%.
# APJ ag: activates the human apelin receptor APJ; CHO-K1 APJ PathHunter beta-arrestin, luminescence; 0% DMSO wells, 100% apelin; P35414; 330,000 compounds, 0.11% hits; activation, % at 20 µM; AID 2520;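 active = activation more than six SD over the plate average, tested at 20 µM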
# Target sequence (P35414 whole entry, looked up): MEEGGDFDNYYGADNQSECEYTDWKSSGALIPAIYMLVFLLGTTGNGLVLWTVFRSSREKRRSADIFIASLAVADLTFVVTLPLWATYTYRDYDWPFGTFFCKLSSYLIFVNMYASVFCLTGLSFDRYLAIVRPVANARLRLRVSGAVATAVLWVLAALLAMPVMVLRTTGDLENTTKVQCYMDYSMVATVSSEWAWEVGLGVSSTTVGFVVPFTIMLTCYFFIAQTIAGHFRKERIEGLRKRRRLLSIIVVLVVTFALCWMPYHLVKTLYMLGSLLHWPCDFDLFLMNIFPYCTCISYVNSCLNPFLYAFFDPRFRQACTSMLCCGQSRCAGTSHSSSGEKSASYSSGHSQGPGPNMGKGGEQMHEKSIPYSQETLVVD
#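 Test system: CHO-K1 APJ beta-arrestin complementation cell line. Amount: cell density 1000 per well. Controls: DMSO negative, 10 nM Apelin-13 positive. Signal: luminescent beta-gal fragment complementation, chemiluminescent substrate. Read-out basis: agonist-driven arrestin binding to APJ. Timing: compound stimulation 90 min at 25 °C, detection 60 min.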
# EBI2 antag: antagonists of human EBI2 receptor. P32249. EBI2 beta-arrestin recruitment, luminescence, 7a,25-OHC stimulated. inhibition, % at 5 µM. 360,000 compounds, 0.81% hits. AID 651636; in the data active = inhibition above about 38%;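 note: enzyme fragment complementation signal reports receptor beta-arrestin coupling in cells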
# APJ antagonist: APJ receptor antagonism; 330,000 compounds, 0.32% hits; CHO-K1 APJ beta-arrestin complementation, luminescence; inhibition, % at 20 µM; AID 2521;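 active = inhibition above about 40% at 20 µM, limit read from the data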;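 note: cells challenged with 10 nM apelin-13 agonist together with compound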
# CCR6 antagonist: antagonists of human CCR6 receptor. 340,000 compounds, 0.49% hits. CHO-K1 CCR6 PathHunter beta-arrestin, luminescence, CCL20-stimulated. inhibition, % at 20 µM;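 active = compounds whose inhibition of the agonist-driven luminescence signal at 20 µM reaches about 50%, limit read from the data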;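 note: cells stimulated with CCL20 at 14 nM final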
# CXCR6 block: inhibitors of human CXCR6 receptor | inhibition, % at 20 µM | 360,000 compounds, 0.36% hits | CHO-K1 PathHunter CXCR6 beta-arrestin, luminescence; in the data active = inhibition above about 34%, passing the limit was not always enough;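 note: antagonist mode with CXCL16 agonist at 10 nM final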
# EBI2 conf: confirmation of human EBI2 receptor antagonists | shares compounds with EBI2 antag | inhibition, % at 5 µM | 2,400 compounds, 29% hits | EBI2 beta-arrestin luminescence, 7a,25-OHC antagonism;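 active = inhibition of at least 50%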
# EBI2 agonist: activates EBI2, counter-screen for EBI2 antagonists | EBI2-expressing cells, agonist mode, luminescence, 60 min; 0% vehicle, 100% 7α,25-dihydroxycholesterol control | shares compounds with EBI2 antag | 2,400 tested, under 10 active | activation, % at 5 µM;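 active = activation of at least 50%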
# bGal counter: beta-galactosidase inhibition counter-screen; shares compounds with EBI2 antag; inhibition, % at 5 µM; 2,400 compounds, 1% hits; purified beta-galactosidase, luminescent Galacton Star, 15 min; AID 652176;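 active = replicate-average signal at least 3 plate SD below neutral wells, shown as high inhibition, flagging enzyme-inhibiting false positives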;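 note: higher means stronger loss of beta-gal luminescence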
# Numbers stand for hits; . = inactive; / = not tested or not shown.
SMILES,APJ ag,EBI2 antag,APJ antagonist,CCR6 antagonist,CXCR6 block,EBI2 conf,EBI2 agonist,bGal counter
Cc1cccc(C)c1NC(=S)N(CCc1ccncc1)C(C)C,.,.,.,.,.,/,/,/
Cc1ccc(-c2nn(-c3ccccc3)cc2C=C2C(=O)CC(C)(C)CC2=O)cc1,.,53.1,.,.,.,52.1,.,.
CCCCn1nnnc1C(c1cccc2ccccc12)N1CCN(C/C=C/c2ccccc2)CC1 (configuration not stated),/,44,/,/,.,.,.,.
O=C1C=C(c2ccc3ccccc3c2)C[C@@H](c2ccc(Cl)cc2)C1,.,74.3,.,.,.,69.6,.,.
COc1cc(/C=C2\CCC(C)C3=C(c4cc(OC)c(OC)c(OC)c4)C(C#N)=C(N)OC32)cc(OC)c1OC (configuration not stated),/,45,/,.,.,.,.,.
COc1ccc(OCC(=O)N2CCC(Cc3ccccc3)CC2)cc1,.,92,.,.,.,77,.,.
CCOc1ccc(Br)cc1S(=O)(=O)Nc1ccc(NC(=O)c2ccccc2C)cc1,.,.,.,.,.,/,/,/
COc1ccc(OCC(=O)N2CCN(C(=O)c3ccccc3)CC2)cc1,.,77,.,.,.,74,.,.
O=C1NCCCC1C(=O)N/N=C/c1cc([N+](=O)[O-])ccc1O (configuration not stated),.,.,.,.,.,/,/,/
CCC(=O)N1CCN(c2nnc(-c3ccccc3)c3ccccc23)CC1,.,.,.,.,.,/,/,/
COc1cc(OC)cc(C(=O)OCC(=O)c2ccc(S(=O)(=O)N3CCCCC3)cc2)c1,.,.,.,.,.,/,/,/
CCOc1ccc(NC(=S)Nc2ccc(OCC)cc2)cc1,.,80.2,.,.,.,61.8,.,.
Cc1ccc(C(=O)Nc2ccccc2C(=O)NCc2ccco2)cc1S(=O)(=O)N1CCCCC1,.,44.3,.,.,.,.,.,.
CCc1ccc(/C=C/C(=O)c2ccc(N3CCOCC3)cc2)cc1,.,83.1,.,.,.,52.9,.,.
O=C(CN(CCO)Cc1ccccc1)N1CCN(S(=O)(=O)c2ccccc2)CC1,/,.,/,/,.,/,/,/
O=C(NCC1CCCO1)c1ccc(NC(=O)c2cccc([N+](=O)[O-])c2)cc1 (configuration not stated),.,.,.,.,.,/,/,/
COc1ccc(NC(=O)CCN2CCN(S(=O)(=O)c3ccc(OC)cc3)CC2)cc1,.,.,.,.,.,/,/,/
Cc1ccc(SCCNC(=O)CN(c2ccc3c(c2)OCO3)S(C)(=O)=O)cc1,.,71,.,.,.,58,.,.
N#C/C(=C/c1ccc(-c2ccccc2[N+](=O)[O-])o1)C(N)=O,.,.,.,.,.,/,/,/
Cc1ccccc1Nc1c([N+](=O)[O-])ccc2c1=NC1(CCCCC1)N=2,.,56,.,.,.,.,.,.
O=C(O)c1cccc(Nc2ccc3nonc3c2[N+](=O)[O-])c1,.,.,.,.,.,/,/,/
Cn1nnc(NC(=S)NC(=O)c2ccc3ccccc3c2)n1,/,.,/,/,.,/,/,/
CN1CCCN(C(=O)CSc2ccccc2)CC1,.,.,.,.,.,/,/,/
O=C(c1ccc(Cl)cc1)N1CCC(O)(CSc2ccc(Cl)cc2)CC1,.,68.8,.,.,.,56.5,.,.
COc1cc(C(=O)N2CCN(C(=O)COc3ccc4ccccc4c3)CC2)cc(OC)c1OC,.,70.6,.,.,.,50.1,.,.
SMILES,APJ ag,EBI2 antag,APJ antagonist,CCR6 antagonist,CXCR6 block,EBI2 conf,EBI2 agonist,bGal counter
O=C1Nc2ccc(Br)cc2/C1=C/C1CC=CCC1 (configuration not stated),.,.,.,.,.,/,/,/
CCc1ccc(NC(=O)Cn2nnc(C(=O)NCc3ccco3)c2N)cc1,.,.,.,.,.,/,/,/
CCC(C(=O)NC1CCCC1)N(C(=O)c1snc(C(N)=O)c1N)c1ccc(C)cc1C (configuration not stated),.,.,.,.,.,/,/,/
CNC(=S)N1N=C(c2ccc(C)cc2)CC1c1ccc(Cl)cc1 (configuration not stated),.,73.3,.,.,.,61.6,.,.
COc1cccc(NC(=O)N(C)C[C@@H]2Oc3cc(Br)ccc3S(=O)(=O)N([C@@H](C)CO)C[C@H]2C)c1,/,.,/,/,.,/,/,/
CCc1nc2c(OCCc3cccc(OC)c3)cccn2c1N(C)C(=O)c1ccc(OC)cc1,/,.,/,/,.,/,/,/
CCOC(=O)N1CCN(C(=O)c2cc3c(s2)-c2ccccc2OC3)CC1,.,82.3,.,.,.,73.7,.,.
O=C(Nc1ccc2ccccc2c1)c1ccc(NS(=O)(=O)c2ccc(Br)s2)cc1,.,44.2,.,.,.,.,.,.
CN(C)C(CNC(=O)C1CCN(C(=O)/C=C/c2ccccc2)CC1)c1ccccc1 (configuration not stated),.,72.2,.,.,.,.,.,.
Cc1cc(C)c2cc(C(=O)N3CCC(C(=O)c4ccc(F)cc4)CC3)[nH]c2c1,.,90,.,.,.,84,.,.
CC(=O)Nc1ccc(NC(=O)CN2C(=O)COc3ccc(S(=O)(=O)N4CCOCC4)cc32)cc1,.,.,.,.,.,/,/,/
COc1ccc(-c2cc3nc(-c4ccccc4)cc(N4CCN(C(C)=O)CC4)n3n2)cc1,/,45.6,/,/,.,.,.,.
COc1ccc(-c2cc3nc(-c4ccccc4)cc(N4CCC(O)CC4)n3n2)cc1,.,63.9,.,.,.,55.7,.,.
CC1=NN(c2ccc(Cl)cc2)C(=O)C1C(c1ccccc1O)c1c(C)[nH]n(-c2ccc(Cl)cc2)c1=O (configuration not stated),.,64.7,.,.,.,.,.,.
CC1CCCC1/C(=N/O)c1ccccc1 (configuration not stated),.,.,.,.,.,/,/,/
CCOC(=O)C1CCCN(C(=O)c2csc(-c3ccc4c(c3)CCO4)n2)C1 (configuration not stated),.,.,.,.,.,/,/,/
Cc1cccc(OCC(=O)Nc2ccccc2N2CCCCC2)c1C,.,43.4,.,.,.,.,.,.
COc1cccc(/C=C/C(=O)N2CCN(c3ccccn3)CC2)c1,.,75,.,.,.,.,.,.
Cc1ccc(/C=C/C(=O)N2CCCN(C(=O)/C=C/c3ccc(C)cc3)CC2)cc1,.,94.3,.,.,.,82.3,.,.
COc1ccc2cc(C(=O)N3CCN(c4ccccc4F)CC3)[nH]c2c1,.,65.5,.,.,.,57.7,.,.
Cc1cc(C)c2cc(C(=O)N3CCC(N4CCCCC4)CC3)[nH]c2c1,.,46,.,.,.,.,.,.
COc1ccccc1N(CC(=O)NCCSc1ccc(Cl)cc1)S(C)(=O)=O,.,80,.,.,.,62,.,.

# Screening data (PubChem)
